17 compounds from PubChem BioAssay can be followed below.

Assay [1] can be described thus: hit retest on RPL19A-GFP reporter strain – cell-based, S. cerevisiae, flow cytometry, cherry picks, mother/daughter gates, confirmation (AID 2270;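 active = GFP response below 50% of the DMSO control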). Particulars: 3 h, at 10 µM, stronger effect = lower value, 100 = same GFP as DMSO wells. (In flow cytometry, cells or beads pass a laser one at a time.)
Assay [2] can be described thus: yeast TOR pathway reporter LAP4-GFP change – cell-based, cherry picks, flow cytometry, mother/daughter gates, confirmation (AID 2271;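 active = GFP response above 150% of the DMSO control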;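 note: ratio of sample to DMSO plate mean so 100% equals DMSO level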). Particulars: S. cerevisiae LAP4-GFP strain, 3 h, at 10 µM, stronger effect = higher value, 100 means same as DMSO control. The essentials: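 Material: Alexa Fluor 633-labelled Saccharomyces cerevisiae GFP-fusion strain, single-plex | Amount: Yeast cells seeded at OD600 of 0.2 | Buffer or medium: SC growth medium | Schedule: 3 h exposure, 30 °C | Measured by: HT flow cytometry, GFP fluorescence channel | Evaluation: % GFP response vs DMSO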

A short description of assay [3]: TOR pathway reporter MEP2-GFP, retest of hits – S. cerevisiae, flow cytometry GFP, cherry picks, confirmation (AID 2272;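 active = GFP response above 150% of the DMSO control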;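 note: ratio of well signal to plate DMSO mean so 100% equals DMSO level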). Particulars: S. cerevisiae MEP2-GFP strain, 3 h, at 10 µM, stronger effect = higher value.
Assay [4] is described as follows: yeast AGP1-GFP fluorescence change, single-dose – cell-based, flow cytometry, S. cerevisiae, cherry picks, confirmation (AID 2273).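 Note: median GFP channel fluorescence over the whole cell population gate.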 Particulars: S. cerevisiae AGP1-GFP strain, 3 h, at 10 µM.
Assay [5] is described as follows: TOR pathway CIT2 reporter hit retest – S. cerevisiae, GFP fusion, cherry picks, mother/daughter gates, confirmation (AID 2274). Particulars: S. cerevisiae CIT2-GFP strain, flow cytometry, 3 h, at 10 µM, stronger effect = higher value.
Where [6] appears, read: measured here: daughter cell gate.
Setting [7] is: measured here: mother cell gate.
Where [8] appears, read: measured here: daughter cell gate response.
Setting [9] is: measured here: mother cell gate response.

The source made the active and inactive calls.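 Rule for the calls, unless noted: active = GFP response above 150% of the DMSO level; inconclusive = fewer than 70 events counted for a yeast strain; inactive = the rest.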

For the compound `CCOC(=O)c1ccc2nc(Nc3nc4ccc(F)cc4s3)sc2c1`, the GFP response vs DMSO was 99.6% (inactive) in assay [1], 98.1% in assay [1] (setting [6]), 99.3% in assay [1] (setting [7]) and 101% (inactive) in assay [3]. Also, the GFP response relative to DMSO in assay [2] is 101% (inactive); in assay [2] (setting [8]), 97.5%; in assay [2] (setting [9]), 102%. Also, the GFP response, % of DMSO was 105% (inactive) in assay [4], 103% (inactive) in assay [5], 103% in assay [5] (setting [6]) and 103% in assay [5] (setting [7]).
On to `CC(C)Cn1c(=O)c(C(=O)Nc2ccncc2)c(O)c2ccccc21`, for which the GFP response vs DMSO in assay [1] is 94.7% (inactive); in assay [1] (setting [6]) it was 101%; in assay [1] (setting [7]), 85%; in assay [3] it was 117% (inactive). The GFP response relative to DMSO is 160% (active) in assay [2], 122% in assay [2] (setting [8]) and 155% in assay [2] (setting [9]). For the same compound, the GFP response, % of DMSO was 88.7% (inactive) in assay [4], 97.8% (inactive) in assay [5], 99.7% in assay [5] (setting [6]) and 90.2% in assay [5] (setting [7]).
With `COc1ccc(-c2nnc(NC(=O)c3ccc(S(=O)(=O)N4COCC4(C)C)cc3)o2)cc1`, the GFP response vs DMSO in assay [1] was 96.5% (inactive); in assay [1] (setting [6]), 98.1%; in assay [1] (setting [7]), 94%; in assay [3], 103% (inactive). The GFP response relative to DMSO is 95.3% (inactive) in assay [2], 92.9% in assay [2] (setting [8]) and 97.4% in assay [2] (setting [9]). Further, the GFP response, % of DMSO in assay [4] was 103% (inactive); in assay [5], 98.6% (inactive); in assay [5] (setting [6]) it was 99.3%; in assay [5] (setting [7]) it was 98.2%.
For `CN1CCN(C(c2ccc(C(F)(F)F)cc2)c2ccc3cccnc3c2O)CC1` (configuration not stated), the GFP response vs DMSO in assay [1] was 93.6% (inactive); in assay [1] (setting [6]), 87.3%; in assay [1] (setting [7]), 86.7%; in assay [3], 109% (inactive). The GFP response relative to DMSO in assay [2] is 216% (active); in assay [2] (setting [8]), 190%; in assay [2] (setting [9]), 218%. Moreover, the GFP response, % of DMSO in assay [4] is 87.4% (inactive); in assay [5], 97.3% (inactive); in assay [5] (setting [6]) it was 95.6%; in assay [5] (setting [7]), 94.4%.
`CCCCCCCCC/C(=N\O)c1ccccn1`: the GFP response vs DMSO was 85% (inactive) in assay [1], 81.4% in assay [1] (setting [6]), 82.6% in assay [1] (setting [7]) and 108% (inactive) in assay [3]. For the same compound, the GFP response relative to DMSO in assay [2] is 214% (active); in assay [2] (setting [8]), 170%; in assay [2] (setting [9]), 213%. Besides, the GFP response, % of DMSO in assay [4] was 89.3% (inactive); in assay [5], 97.2% (inactive); in assay [5] (setting [6]), 90.5%; in assay [5] (setting [7]) it was 97.1%.
For the compound `CN(C)c1ccc(N=Cc2nc(-c3ccccc3)oc2OC(=O)c2cccc(Cl)c2)cc1`, the GFP response vs DMSO in assay [1] was 101% (inactive); in assay [1] (setting [6]) it was 99.2%; in assay [1] (setting [7]) it was 101%; in assay [3] it was 100% (inactive). Besides, the GFP response relative to DMSO in assay [2] was 97.4% (inactive); in assay [2] (setting [8]) it was 97.2%; in assay [2] (setting [9]), 99.3%. For the same compound, the GFP response, % of DMSO in assay [4] is 98.7% (inactive); in assay [5], 102% (inactive); in assay [5] (setting [6]) it was 99.7%; in assay [5] (setting [7]), 102%.
In the case of `COc1cccc(C2CC(c3c(-c4ccccc4)c4cc(Cl)ccc4[nH]c3=O)=NN2S(C)(=O)=O)c1OC` (configuration not stated), the GFP response vs DMSO was 94.3% (inactive) in assay [1], 96.5% in assay [1] (setting [6]), 95% in assay [1] (setting [7]) and 99.5% (inactive) in assay [3]. In addition, the figures for the GFP response relative to DMSO in assay [2], in assay [2] (setting [8]) and in assay [2] (setting [9]) were 100% (inactive), 101% and 99.5%, respectively. The GFP response, % of DMSO was 102% (inactive) in assay [4], 101% (inactive) in assay [5], 102% in assay [5] (setting [6]) and 98% in assay [5] (setting [7]).
For `Cc1cc(OCc2ccc(C(=O)NN=C3CCCC3)cc2)ccc1Cl`, the GFP response vs DMSO is 103% (inactive) in assay [1], 98.7% in assay [1] (setting [6]), 96.1% in assay [1] (setting [7]) and 120% (inactive) in assay [3]. Further, the GFP response relative to DMSO in assay [2] is 132% (inactive); in assay [2] (setting [8]) it was 116%; in assay [2] (setting [9]) it was 135%. Further, the GFP response, % of DMSO is 101% (inactive) in assay [4], 95.2% (inactive) in assay [5], 91.5% in assay [5] (setting [6]) and 89.1% in assay [5] (setting [7]).
Take `CCOC(=O)c1c(C)[nH]c(C)c1C(=O)COC(=O)c1cc2ccccc2cc1O`: the GFP response vs DMSO is 96.2% (inactive) in assay [1], 97.3% in assay [1] (setting [6]), 94.8% in assay [1] (setting [7]) and 103% (inactive) in assay [3]. Also, the GFP response relative to DMSO in assay [2] is 106% (inactive); in assay [2] (setting [8]) it was 104%; in assay [2] (setting [9]) it was 109%. The GFP response, % of DMSO is 103% (inactive) in assay [4], 98.4% (inactive) in assay [5], 96.8% in assay [5] (setting [6]) and 96.7% in assay [5] (setting [7]).
For `CCOC(=O)c1c(C)oc2c1c(C(c1cccnc1)N1CCOCC1)c(O)c1ccccc12` (configuration not stated), the GFP response vs DMSO in assay [1] was 95% (inactive); in assay [1] (setting [6]), 98.5%; in assay [1] (setting [7]) it was 89.6%; in assay [3] it was 124% (inactive). Further, the GFP response relative to DMSO in assay [2] was 203% (active); in assay [2] (setting [8]), 199%; in assay [2] (setting [9]) it was 188%. Moreover, the GFP response, % of DMSO is 104% (inactive) in assay [4], 97.8% (inactive) in assay [5], 109% in assay [5] (setting [6]) and 86.3% in assay [5] (setting [7]).
For `CCN(c1ccccc1)S(=O)(=O)c1ccc(C(=O)Nc2nnc(COC)o2)cc1`, the GFP response vs DMSO was 101% (inactive) in assay [1], 99.5% in assay [1] (setting [6]), 102% in assay [1] (setting [7]) and 100% (inactive) in assay [3]. Besides, the GFP response relative to DMSO was 96.2% (inactive) in assay [2], 97.2% in assay [2] (setting [8]) and 98.3% in assay [2] (setting [9]). The GFP response, % of DMSO in assay [4] was 99.2% (inactive); in assay [5], 96.5% (inactive); in assay [5] (setting [6]), 94.8%; in assay [5] (setting [7]) it was 98.7%.
Consider `COC(=O)c1ccc(C2Nc3cccc4cccc(c34)N2)cc1`, for which the GFP response vs DMSO in assay [1] is 105% (inactive); in assay [1] (setting [6]), 102%; in assay [1] (setting [7]) it was 106%; in assay [3], 103% (inactive). In addition, the values for the GFP response relative to DMSO in assay [2], in assay [2] (setting [8]) and in assay [2] (setting [9]) were 129% (inactive), 123% and 133%, respectively. Besides, the GFP response, % of DMSO in assay [4] is 92.8% (inactive); in assay [5], 93% (inactive); in assay [5] (setting [6]), 90.2%; in assay [5] (setting [7]) it was 93.2%.
Consider `CCCc1[nH]nc2c1C(c1ccc(O)c(OC)c1)C(C#N)=C(N)O2` (configuration not stated), for which the GFP response vs DMSO is 103% (inactive) in assay [1], 101% in assay [1] (setting [6]), 103% in assay [1] (setting [7]) and 107% (inactive) in assay [3]. Besides, the figures for the GFP response relative to DMSO in assay [2], in assay [2] (setting [8]) and in assay [2] (setting [9]) were 92.6% (inactive), 94.1% and 93.1%, respectively. Further, the GFP response, % of DMSO in assay [4] was 97.6% (inactive); in assay [5], 103% (inactive); in assay [5] (setting [6]), 101%; in assay [5] (setting [7]) it was 103%.
For `CCc1ccc2c(c1)/C(=C/C(=O)c1cccs1)C(=O)N2`, the GFP response vs DMSO is 94.9% (inactive) in assay [1], 94.7% in assay [1] (setting [6]), 87.7% in assay [1] (setting [7]) and 100% (inactive) in assay [3]. Further, the results for the GFP response relative to DMSO in assay [2], in assay [2] (setting [8]) and in assay [2] (setting [9]) were 178% (active), 156% and 171%, respectively. The GFP response, % of DMSO is 104% (inactive) in assay [4], 91.3% (inactive) in assay [5], 91.5% in assay [5] (setting [6]) and 84.8% in assay [5] (setting [7]).
For `CC(=O)c1ccc(Sc2ccccn2)c([N+](=O)[O-])c1`, the GFP response vs DMSO is 98.4% (inactive) in assay [1], 99.4% in assay [1] (setting [6]), 95.8% in assay [1] (setting [7]) and 102% (inactive) in assay [3]. Also, the GFP response relative to DMSO in assay [2] is 99.2% (inactive); in assay [2] (setting [8]), 99.2%; in assay [2] (setting [9]) it was 97.2%. The GFP response, % of DMSO was 93.1% (inactive) in assay [4], 101% (inactive) in assay [5], 103% in assay [5] (setting [6]) and 99.7% in assay [5] (setting [7]).
In the case of `CCc1cccc(C)c1NC(=O)CC1Oc2ccc(C)cc2NC1=O` (configuration not stated), the GFP response vs DMSO in assay [1] is 99.3% (inactive); in assay [1] (setting [6]) it was 99.5%; in assay [1] (setting [7]) it was 100%; in assay [3], 101% (inactive). The GFP response relative to DMSO in assay [2] is 90.6% (inactive); in assay [2] (setting [8]), 91.3%; in assay [2] (setting [9]), 91.3%. Moreover, the GFP response, % of DMSO in assay [4] was 101% (inactive); in assay [5] it was 98.6% (inactive); in assay [5] (setting [6]), 97.6%; in assay [5] (setting [7]) it was 98.2%.
In the case of `Cc1ccc(S(=O)(=O)CC#CCOC(=O)c2ccc([N+](=O)[O-])cc2)cc1`, the GFP response vs DMSO was 105% (inactive) in assay [1], 107% in assay [1] (setting [6]), 103% in assay [1] (setting [7]) and 105% (inactive) in assay [3]. Besides, the results for the GFP response relative to DMSO in assay [2], in assay [2] (setting [8]) and in assay [2] (setting [9]) were 140% (inactive), 132% and 148%, respectively. Further, the GFP response, % of DMSO is 111% (inactive) in assay [4], 97.2% (inactive) in assay [5], 100% in assay [5] (setting [6]) and 90.8% in assay [5] (setting [7]).
